Active and inactive are the calls of the source. The rule behind the calls is not given here.
What was measured:
[1] = Cytotoxicity against CRFK cells assessed as change in cell morphology up to 100 uM; format: cell-based, Felis catus; details: cat
How it was run: (§1)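 Uninfected host-cell cultures were examined under the microscope. MCC was taken as the lowest compound concentration producing a detectable alteration of normal cell morphology, assessed at concentrations up to 100 μM.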

L1210 = assay: Cytotoxicity against mouse L1210 cells 2 days by coulter counting; format: functional; details: L1210, 48 h
How it was run: (§2)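 Cells were suspended at 300,000–500,000 cells/mL and added 1:1 to compound dilutions. Incubation was at 37 °C, 2 days for L1210 and 3 days for CEM, HeLa and HEL. Cells were counted with a Coulter counter. CC50 is the concentration inhibiting cell proliferation by 50%.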

Feline coronavirus = assay: Antiviral activity against Feline coronavirus infected in CrFK cells assessed as inhibition of viral plaque formation at 250 uM; format: functional, organism-based
How it was run: (§3)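 Confluent host cell monolayers were inoculated with 100 CCID50 of virus in the presence of test compound at serial dilutions (250, 50, 10, … μM). Viral cytopathicity was scored once it reached completion in untreated virus-infected controls.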

HeLa [2] = assay: Cytotoxicity against human HeLa cells assessed as change in cell morphology up to 100 uM; format: cell-based; how it was run: as §1
Human betaherpesvirus 5 [3] = assay: Antiviral activity against Human cytomegalovirus Davis infected in human HEL cells assessed as inhibition of viral plaque formation at 250 uM; format: functional, organism-based
Human alphaherpesvirus 2 = assay: Antiviral activity against Herpes simplex virus 2 G infected in human HEL cells assessed as inhibition of viral plaque formation at 250 uM; format: functional, organism-based; details: strain G
CCRF-CEM = assay: Cytotoxicity against human CEM cells 3 days by coulter counting; format: functional; details: 72 h; how it was run: as §2
Human alphaherpesvirus 1 [4] = assay: Antiviral activity against Herpes simplex virus 1 KOS infected in human HEL cells assessed as inhibition of viral plaque formation at 250 uM; format: functional, organism-based; how it was run: as §3
Coxsackievirus B4 [5] = assay: Antiviral activity against Coxsackievirus B4 infected in african green monkey Vero cells assessed as inhibition of viral plaque formation at 250 uM; format: functional, organism-based; how it was run: as §3
[6] = test system: Mammalian orthoreovirus 1; assay: Antiviral activity against Reovirus-1 infected in african green monkey Vero cells assessed as inhibition of viral plaque formation at 250 uM; format: functional, organism-based; how it was run: as §3
Coxsackievirus B4 [7] = assay: Antiviral activity against Coxsackievirus B4 infected in human HeLa cells assessed as inhibition of viral plaque formation at 250 uM; format: functional, organism-based; how it was run: as §3
Human alphaherpesvirus 3 [8] = assay: Antiviral activity against thymidine kinase-positive Varicella Zoster virus Oka infected in human HEL cells assessed as inhibition of viral plaque formation at 250 uM; format: functional, cell-based; details: strain Oka vaccine
Vaccinia virus = assay: Antiviral activity against Vaccinia virus infected in human HEL cells assessed as inhibition of viral plaque formation at 250 uM; format: functional, organism-based; details: Orthopoxvirus vaccinia; how it was run: as §3
[9] = test system: Vesicular stomatitis virus; assay: Antiviral activity against Vesicular stomatitis virus infected in human HEL cells assessed as inhibition of viral plaque formation at 250 uM; format: functional, organism-based; how it was run: as §3
Human betaherpesvirus 5 [10] = assay: Antiviral activity against Human cytomegalovirus AD169 infected in human HEL cells assessed as inhibition of viral plaque formation at 250 uM; format: functional, organism-based
HEL [11] = assay: Cytotoxicity against human HEL cells 3 days by coulter counting; format: functional; details: 72 h; how it was run: as §2
Punta Toro virus = assay: Antiviral activity against Punta Toro virus infected in african green monkey Vero cells assessed as inhibition of viral plaque formation at 250 uM; format: functional, organism-based
[12] = test system: Human immunodeficiency virus 1; assay: Antiviral activity against Human immunodeficiency virus 1 infected in human CEM cells assessed as inhibition of virus-induced giant cell formation after 4 days by microscopic analysis; format: functional, organism-based; details: CCRF-CEM
How it was run: (§4)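 CEM cells at about 3 × 10⁵ cells/cm³ were infected with 100 CCID50/mL of HIV-1(IIIB) or HIV-2(ROD), then seeded into wells holding test compound dilutions. After 4 days at 37 °C, virus-induced giant cell formation was scored microscopically.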

Vero = assay: Cytotoxicity against african green monkey Vero cells assessed as change in cell morphology up to 100 uM; format: cell-based; details: chlorocebus sabaeus; how it was run: as §1
[13] = test system: Human immunodeficiency virus 2; assay: Antiviral activity against Human immunodeficiency virus 2 infected in human CEM cells assessed as inhibition of virus-induced giant cell formation after 4 days by microscopic analysis; format: functional, organism-based; details: CCRF-CEM; how it was run: as §4
[14] = test system: Respiratory syncytial virus; assay: Antiviral activity against Respiratory syncytial virus infected in human HeLa cells assessed as inhibition of viral plaque formation at 250 uM; format: functional, organism-based; how it was run: as §3
MDCK = assay: Cytotoxicity against MDCK cells assessed as change in cell morphology up to 100 uM; format: cell-based, Canis lupus familiaris; details: dog; how it was run: as §1
Felid alphaherpesvirus 1 = assay: Antiviral activity against Felid herpesvirus 1 infected in CrFK cells assessed as inhibition of viral plaque formation at 250 uM; format: functional, organism-based; how it was run: as §3
Human alphaherpesvirus 1 [15] = assay: Antiviral activity against thymidine kinase-deficient acv-resistant Herpes simplex virus 1 KOS infected in human HEL cells assessed as inhibition of viral plaque formation at 250 uM; format: functional, organism-based
[16] = test system: Vesicular stomatitis virus; assay: Antiviral activity against Vesicular stomatitis virus infected in human Hela cells assessed as inhibition of viral plaque formation at 250 uM; format: functional, organism-based
Human alphaherpesvirus 3 [17] = assay: Antiviral activity against thymidine kinase-deficient Varicella Zoster virus 07/1 infected in human HEL cells assessed as inhibition of viral plaque formation at 250 uM; format: functional, organism-based
Sindbis virus = assay: Antiviral activity against Sindbis virus infected in african green monkey Vero cells assessed as inhibition of viral plaque formation at 250 uM; format: functional, organism-based; how it was run: as §3
HeLa [18] = assay: Cytotoxicity against human HeLa cells 3 days by coulter counting; format: functional; details: 72 h; how it was run: as §2
HEL [19] = assay: Cytotoxicity against human HEL cells assessed as change in cell morphology up to 100 uM; format: cell-based; how it was run: as §1
Human respirovirus 3 = assay: Antiviral activity against Parainfluenza-3 virus infected in african green monkey Vero cells assessed as inhibition of viral plaque formation at 250 uM; format: functional, organism-based; how it was run: as §3

Compound | Activity [1] | CC50 (L1210) [µM] | Activity (Feline coronavirus) | Activity (HeLa [2]) | Activity (Human betaherpesvirus 5 [3]) | Activity (Human alphaherpesvirus 2) | CC50 (CCRF-CEM) [µM] | Activity (Human alphaherpesvirus 1 [4]) | Activity (Coxsackievirus B4 [5]) | Activity [6] | Activity (Coxsackievirus B4 [7]) | Activity (Human alphaherpesvirus 3 [8]) | Activity (Vaccinia virus) | Activity [9] | Activity (Human betaherpesvirus 5 [10]) | CC50 (HEL [11]) [µM] | Activity (Punta Toro virus) | Activity [12] | Activity (Vero) | Activity [13] | further results
CCOP(=O)(OCC)[C@@H]1C[C@H](n2cc(-c3ccccc3)nn2)ON1C (relative stereo) | Non-toxic | 172 | inactive | Non-toxic | inactive | inactive | > 250 | inactive | inactive | inactive | inactive | inactive | inactive | inactive | inactive | 54 | inactive | inactive | Non-toxic | inactive | Activity [14]: inactive; Activity (MDCK): Non-toxic; Activity (Felid alphaherpesvirus 1): inactive; Activity (Human alphaherpesvirus 1 [15]): inactive; Activity [16]: inactive; Activity (Human alphaherpesvirus 3 [17]): inactive; Activity (Sindbis virus): inactive; CC50 (HeLa [18]): > 250 µM; Activity (HEL [19]): Non-toxic; Activity (Human respirovirus 3): inactive
CCOP(=O)(OCC)[C@@H]1C[C@H](n2cc(-c3ccccc3F)nn2)ON1C (relative stereo) | Non-toxic | 122 | inactive | Non-toxic | inactive | inactive | > 250 | inactive | inactive | inactive | inactive | inactive | inactive | inactive | inactive | 41 | inactive | inactive | Non-toxic | inactive | Activity [14]: inactive; Activity (MDCK): Non-toxic; Activity (Felid alphaherpesvirus 1): inactive; Activity (Human alphaherpesvirus 1 [15]): inactive; Activity [16]: inactive; Activity (Human alphaherpesvirus 3 [17]): inactive; Activity (Sindbis virus): inactive; CC50 (HeLa [18]): 247 µM; Activity (HEL [19]): Non-toxic; Activity (Human respirovirus 3): inactive
CCOP(=O)(OCC)[C@@H]1C[C@H](n2cc(-c3cccc(F)c3)nn2)ON1C (relative stereo) | Non-toxic | 104 | inactive | Non-toxic | inactive | inactive | > 250 | inactive | inactive | inactive | inactive | inactive | inactive | inactive | inactive | 43 | inactive | inactive | Non-toxic | inactive | Activity [14]: inactive; Activity (MDCK): Non-toxic; Activity (Felid alphaherpesvirus 1): inactive; Activity (Human alphaherpesvirus 1 [15]): inactive; Activity [16]: inactive; Activity (Human alphaherpesvirus 3 [17]): inactive; Activity (Sindbis virus): inactive; CC50 (HeLa [18]): 212 µM; Activity (HEL [19]): Non-toxic; Activity (Human respirovirus 3): inactive
CCOP(=O)(OCC)[C@@H]1C[C@H](n2cc(-c3ccc(F)cc3F)nn2)ON1C (relative stereo) | Non-toxic | 124 | inactive | Non-toxic | inactive | inactive | ≥ 250 | inactive | inactive | inactive | inactive | inactive | inactive | inactive | inactive | 42 | inactive | inactive | Non-toxic | inactive | Activity [14]: inactive; Activity (MDCK): Non-toxic; Activity (Felid alphaherpesvirus 1): inactive; Activity (Human alphaherpesvirus 1 [15]): inactive; Activity [16]: inactive; Activity (Human alphaherpesvirus 3 [17]): inactive; Activity (Sindbis virus): inactive; CC50 (HeLa [18]): 135 µM; Activity (HEL [19]): Non-toxic; Activity (Human respirovirus 3): inactive
CCOP(=O)(OCC)[C@@H]1C[C@H](n2cc(-c3ccccn3)nn2)ON1C (relative stereo) | Non-toxic | 206 | inactive | Non-toxic | inactive | inactive | > 250 | inactive | inactive | inactive | inactive | inactive | inactive | inactive | inactive | 78 | inactive | inactive | Non-toxic | inactive | Activity [14]: inactive; Activity (MDCK): Non-toxic; Activity (Felid alphaherpesvirus 1): inactive; Activity (Human alphaherpesvirus 1 [15]): inactive; Activity [16]: inactive; Activity (Human alphaherpesvirus 3 [17]): inactive; Activity (Sindbis virus): inactive; CC50 (HeLa [18]): > 250 µM; Activity (HEL [19]): Non-toxic; Activity (Human respirovirus 3): inactive

Reference: ChEMBL document CHEMBL1926651, “Design, synthesis, antiviral and cytostatic evaluation of novel isoxazolidine nucleotide analogues with a 1,2,3-triazole linker” (Eur J Med Chem, 2012)
